Source: ChEMBL document CHEMBL3045113, “Inhibition of plant-pathogenic bacteria by short synthetic cecropin A-melittin hybrid peptides” (Appl Environ Microbiol, 2006)
Converted amounts (≈) assume the structure as drawn. The source made the active and inactive calls. The rule behind the calls is not given here. *1 amine or outer side, *2 acyl side, *3 side chain or, on linkers, in order; H or OH if unused. Where a SMILES comes first, the peptide text is derived from it. [ ]: non-standard residue; d: D form. The star is where a group is joined. X1 = O=C([C@H](Cc1c[nH]c2ccccc12)N(Cc1ccccc1)[*:1])[*:2]; Palmitoyl = CCCCCCCCCCCCCCCC(=O)*; Tos = Cc1ccc(S(=O)(=O)*)cc1; Bz = O=C(c1ccccc1)*

Assays:
[1] = Hemolytic activity against Homo sapiens (human) RBC assessed as hemoglobin release after 1 hr; format: ADME, cell-based, Erythrocyte; conditions: red blood cells, read-out: HD50
Outline: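 Fresh EDTA-anticoagulated human blood was washed in Tris buffer (10 mM Tris, 150 mM NaCl, pH 7.2) and used as a 5% suspension. Equal volumes of cells and peptide at 800 to 12.5 μM were shaken for 1 h at 37°C, then centrifuged. Supernatant A540 was taken relative to buffer and a melittin full-lysis control. HD50 was derived by probit fit.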

Xanthomonas vesicatoria [2] = assay: Antibacterial activity against Xanthomonas vesicatoria 2133-2 assessed as growth inhibition after 48 hr; format: functional; conditions: 2133-2, 48 h, read-out: ED50 (the source's name)
Outline: (§1)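 Growth was read as OD600 every hour for 48 h at 25°C in tryptic soy broth across a peptide dilution series, in duplicate, repeated twice. Growth is the area under the curve, and inhibition is given as % of the water control. ED50 comes from a probit-dose model fitted by nonlinear least squares.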

[3] = test system: Pseudomonas syringae pv. syringae; assay: Antibacterial activity against Pseudomonas syringae pv. syringae EPS94 assessed as growth inhibition after 48 hr; format: functional; conditions: EPS94, 48 h, read-out: ED50 (the source's name); outline: as §1
Erwinia amylovora [4] = assay: Antibacterial activity against Erwinia amylovora PMV6076 assessed as growth inhibition after 48 hr; format: functional; conditions: PMV6076, 48 h, read-out: ED50 (the source's name); outline: as §1
Xanthomonas vesicatoria [5] = assay: Antibacterial activity against Xanthomonas vesicatoria 2133-2 after 48 hr by broth dilution method; format: functional; conditions: 2133-2, 48 h
Outline: (§2)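 Broth microdilution in tryptic soy broth with bacteria from a 10⁸ CFU/ml suspension. Final peptide levels were 750 down to 25 μM, or 250 to 3.12 μM for cecropin A. Plates were held at 25°C with OD600 read hourly for 48 h, in duplicate wells, and the run was repeated twice. MIC is the lowest concentration with no growth at 48 h.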

[6] = test system: Pseudomonas syringae pv. syringae; assay: Antibacterial activity against Pseudomonas syringae pv. syringae EPS94 after 48 hr by broth dilution method; format: functional; conditions: EPS94, 48 h; outline: as §2
Erwinia amylovora [7] = assay: Antibacterial activity against Erwinia amylovora PMV6076 after 48 hr by broth dilution method; format: functional; conditions: PMV6076, 48 h; outline: as §2
[8] = test system: Pseudomonas syringae pv. syringae; assay: Antibacterial activity against Pseudomonas syringae pv. syringae EPS94 at 25 to 750 uM after 48 hr by broth dilution method; format: functional, organism-based; outline: as §2
Erwinia amylovora [9] = assay: Antibacterial activity against Erwinia amylovora PMV6076 at 25 to 750 uM after 48 hr by broth dilution method; format: functional, organism-based; outline: as §2
Xanthomonas vesicatoria [10] = assay: Antibacterial activity against Xanthomonas vesicatoria 2133-2 at 25 to 750 uM after 48 hr by broth dilution method; format: functional, organism-based; outline: as §2
[11] = Stability of the compound in tris buffer at pH 7.6 at 50 ug/ml after 45 min by HPLC method in presence of proteinase K; conditions: pH 7.6, 0.75 h
Xanthomonas vesicatoria [12] = assay: Bactericidal activity against Xanthomonas vesicatoria 2133-2 assessed as decrease in survival at 5 uM after 48 hr; format: functional, organism-based
Outline: (§3)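 LB broth cultures at 4 × 10⁶ CFU/ml were exposed to 5 μM peptide. Samples taken every 30 min over 3 h were diluted 10-fold and plated on LB agar. Colonies were counted after 48 h at 25°C, and survival is expressed as % of the starting count.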

Erwinia amylovora [13] = assay: Bactericidal activity against Erwinia amylovora PMV6076 assessed as decrease in survival at 5 uM after 48 hr; format: functional, organism-based; outline: as §3
[14] = test system: Pseudomonas syringae pv. syringae; assay: Bactericidal activity against Pseudomonas syringae pv. syringae EPS94 assessed as decrease in survival at 5 uM after 48 hr; format: functional, organism-based; outline: as §3
Xanthomonas vesicatoria [15] = assay: Bactericidal activity against Xanthomonas vesicatoria 2133-2 assessed as decrease in survival at 5 uM after 90 min; format: functional, organism-based; outline: as §3

Compound	HC50 at 1 h [1] [µM]	EC50 (Xanthomonas vesicatoria [2]) [µM]	EC50 [3] [µM]	EC50 (Erwinia amylovora [4]) [µM]	MIC (Xanthomonas vesicatoria [5]) [µM]	MIC [6] [µM]	MIC (Erwinia amylovora [7]) [µM]	Activity [8]	Activity (Erwinia amylovora [9])	Activity (Xanthomonas vesicatoria [10])	Stability [11]	Activity (Xanthomonas vesicatoria [12])	Activity (Erwinia amylovora [13])	Activity [14]	Activity (Xanthomonas vesicatoria [15])
CC[C@H](C)[C@H](NC(=O)[C@H](CCCCN)NC(=O)[C@H](CCCCN)NC(=O)[C@H](Cc1ccccc1)NC(=O)[C@H](CC(C)C)NC(=O)[C@H](CCCCN)NC(=O)[C@@H](N)Cc1c[nH]c2ccccc12)C(=O)N[C@@H](CC(C)C)C(=O)N[C@@H](CCCCN)C(=O)N[C@@H](Cc1ccc(O)cc1)C(=O)N[C@@H](CC(C)C)C(N)=O	42	2.3	2.7	3.2	2 (≈ 2.96 µg/mL)	2 (≈ 2.96 µg/mL)	2 (≈ 2.96 µg/mL)	–	–	–	–	–	–	–	–
CC[C@H](C)[C@H](NC(=O)[C@H](CCCCN)NC(=O)[C@H](CCCCN)NC(=O)[C@H](Cc1ccccc1)NC(=O)[C@H](CC(C)C)NC(=O)[C@H](CCCCN)NC(=O)[C@@H](N)CCCCN)C(=O)N[C@@H](CC(C)C)C(=O)N[C@@H](CCCCN)C(=O)N[C@@H](CCCCN)C(=O)N[C@@H](CC(C)C)C(N)=O	–	–	–	–	–	–	–	inactive	inactive	inactive	–	–	–	–	–
CC[C@H](C)[C@H](NC(=O)[C@H](CCCCN)NC(=O)[C@H](CCCCN)NC(=O)[C@H](Cc1ccccc1)NC(=O)[C@H](CC(C)C)NC(=O)[C@H](CCCCN)NC(=O)[C@H](Cc1c[nH]c2ccccc12)NC(=O)c1ccccc1)C(=O)N[C@@H](CC(C)C)C(=O)N[C@@H](CCCCN)C(=O)N[C@H](C(=O)N[C@@H](CC(C)C)C(N)=O)C(C)C (Bz-WKLFKKILKVL-NH2)	11	–	9.5	15.1	< 2	15 (≈ 22.8 µg/mL)	15 (≈ 22.8 µg/mL)	–	–	–	Unstable	–	–	–	–
CC[C@H](C)[C@H](NC(=O)[C@H](CCCCN)NC(=O)[C@H](CCCCN)NC(=O)[C@H](Cc1ccccc1)NC(=O)[C@H](CC(C)C)NC(=O)[C@H](CCCCN)NC(=O)[C@H](Cc1c[nH]c2ccccc12)NCc1ccccc1)C(=O)N[C@@H](CC(C)C)C(=O)N[C@@H](CCCCN)C(=O)N[C@H](C(=O)N[C@@H](CC(C)C)C(N)=O)C(C)C (H-[X1]KLFKKILKVL-NH2)	30	2.5	3.8	5	2 (≈ 3.01 µg/mL)	5 (≈ 7.53 µg/mL)	7 (≈ 10.5 µg/mL)	–	–	–	–	Active	inactive	Active	–
CCCCCCCCCCCCCCCC(=O)N[C@@H](Cc1c[nH]c2ccccc12)C(=O)N[C@@H](CCCCN)C(=O)N[C@@H](CC(C)C)C(=O)N[C@@H](Cc1ccccc1)C(=O)N[C@@H](CCCCN)C(=O)N[C@@H](CCCCN)C(=O)N[C@H](C(=O)N[C@@H](CC(C)C)C(=O)N[C@@H](CCCCN)C(=O)N[C@H](C(=O)N[C@@H](CC(C)C)C(N)=O)C(C)C)[C@@H](C)CC (Palmitoyl-WKLFKKILKVL-NH2)	6	14.7	56.8	60	25 (≈ 41.3 µg/mL)	50 (≈ 82.7 µg/mL)	50 (≈ 82.7 µg/mL)	–	–	–	–	–	–	–	–
CC[C@H](C)[C@H](NC(=O)[C@H](CCCCN)NC(=O)[C@H](CCCCN)NC(=O)[C@H](Cc1ccccc1)NC(=O)[C@H](CC(C)C)NC(=O)[C@H](CCCCN)NC(=O)[C@H](Cc1c[nH]c2ccccc12)NS(=O)(=O)c1ccc(C)cc1)C(=O)N[C@@H](CC(C)C)C(=O)N[C@@H](CCCCN)C(=O)N[C@H](C(=O)N[C@@H](CC(C)C)C(N)=O)C(C)C (Tos-WKLFKKILKVL-NH2)	10	–	6.9	11.2	< 2	12 (≈ 18.8 µg/mL)	12 (≈ 18.8 µg/mL)	–	–	–	–	–	–	–	–
CC[C@H](C)[C@H](NC(=O)[C@H](CCCCN)NC(=O)[C@H](CCCCN)NC(=O)[C@H](Cc1ccccc1)NC(=O)[C@H](CC(C)C)NC(=O)[C@H](CCCCN)NC(=O)[C@@H](N)CCCCN)C(=O)N[C@@H](CC(C)C)C(=O)N[C@@H](CCCCN)C(=O)N[C@@H](Cc1ccccc1)C(=O)N[C@@H](CC(C)C)C(N)=O [KKLFKKILKFL-NH2]	203	1.9	2.1	2.5	2 (≈ 2.81 µg/mL)	2 (≈ 2.81 µg/mL)	2 (≈ 2.81 µg/mL)	–	–	–	Stable	–	Active	Active	Active
CC[C@H](C)[C@H](NC(=O)[C@H](CCCCN)NC(=O)[C@H](CCCCN)NC(=O)[C@H](Cc1ccccc1)NC(=O)[C@H](CC(C)C)NC(=O)[C@H](CCCCN)NC(=O)[C@@H](N)CCCCN)C(=O)N[C@@H](CC(C)C)C(=O)N[C@@H](CCCCN)C(=O)N[C@H](C(=O)N[C@@H](CC(C)C)C(N)=O)C(C)C [KKLFKKILKVL-NH2]	334	7.3	1.6	4.3	12 (≈ 16.3 µg/mL)	2 (≈ 2.71 µg/mL)	5 (≈ 6.78 µg/mL)	–	–	–	Unstable	Active	Active	Active	–
Ac-WKLFKKILKVL-NH2	17	2	4.3	9	2	7	10	–	–	–	Unstable	–	–	–	–
H-FKLFKKILKVL-NH2	–	–	–	–	–	–	–	inactive	inactive	inactive	–	–	–	–	–
H-LKLFKKILKVL-NH2	190	4.1	3.2	4.3	10	5	5	–	–	–	Unstable	Active	Active	Active	–
H-WKLFKKILKFL-NH2	32	–	1.9	1.3	< 2	5	5	–	–	–	–	–	–	–	–
H-WKLFKKILKKL-NH2	–	–	–	–	–	–	–	inactive	inactive	inactive	–	–	–	–	–
H-WKLFKKILKVL-NH2	104	3.6	5.5	5.5	7	7	7	–	–	–	Unstable	Active	Active	Active	–
H-WKLFKKILKWL-NH2	26	–	2.5	3	< 2	5	5	–	–	–	–	–	–	–	–
H-YKLFKKILKVL-NH2	–	–	–	–	–	–	–	inactive	inactive	inactive	–	–	–	–	–
